Laboratory results from ChEMBL document CHEMBL1126711, “The synthesis of novel GABA uptake inhibitors. 1. Elucidation of the structure-activity studies leading to the choice of (R)-1-[4,4-bis(3-methyl-2-thienyl)-3-butenyl]-3-piperidinecarboxylic acid (tiagabine) as an anticonvulsant drug candidate” (J Med Chem, 1993).

Experiments:
[1] = In vitro inhibition of [3H]GABA uptake in rat synaptosomes; assay type: functional, subcellular, Brain
Procedure, shortened: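 Rat forebrain homogenized in ice-cold 0.32 M sucrose, spun 10 min at 600g at 4 °C, and the pellet resuspended in pH 7.4 Na/K/Ca/Mg phosphate-glucose buffer. Synaptosomes (0.1 mg protein) preincubated with test substance 8 min at 30 °C. [3H]GABA (final 0.9 nM) plus unlabeled GABA (final 0.9 nM) then added for a further 8 min, followed by filtration. Uptake in the presence of 500 μM nipecotic acid subtracted. IC50 is the mean of 3–7 determinations ± SE.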

Mus musculus [2] = assay: In vivo anticonvulsant effect of DMCM-induced clonic seizures in mice at 15 mg/kg intraperitoneal dose expressed as effective dose; assay type: functional; conditions: ip
Procedure, shortened: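 Mice; test compound given ip. Clonic seizures induced with DMCM at 15 mg/kg ip. Inhibition of clonic seizures scored by observation, and ED50 expressed in mg/kg.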

Mus musculus [3] = species on record: Mus musculus; assay: Anticonvulsant effect of DMCM-induced seizures in mice expressed as effective dose
[4] = Lipophilicity measured as partition between octanol and pH 7.4 buffer; assay type: physicochemical; conditions: octanol/pH 7.4 buffer

Cl.Cn1cccc1/C(=C\CCN1CCC=C(C(=O)O)C1)c1ccccc1
IC50 [1]: 130 nM
ED50 (Mus musculus [2]): 1.8 mg/kg

Cc1ccsc1/C(=C\CCN1CCC[C@@H](C(=O)O)C1)c1cccs1
IC50 [1]: 690 nM

Cc1ccsc1C(=CCCN1CCCC(C(=O)O)C1)c1sccc1C.Cl (configuration not stated)
IC50 [1]: 87 nM
ED50 (Mus musculus [2]): 2.6 mg/kg

Cc1ccccc1C(=CCCN1CCC[C@H](C(=O)O)C1)c1ccccc1C.Cl
ED50 (Mus musculus [2]): 1.3 mg/kg

Cc1ccccc1/C(=C/CCN1CCC[C@H](C(=O)O)C1)c1sccc1C.Cl
ED50 (Mus musculus [2]): 1.2 mg/kg

Cc1ccsc1/C(=C\CCN1CCC[C@H](C(=O)O)C1)c1c(C)cccc1C
IC50 [1]: 247 nM

Cc1ccsc1/C(=C\CCN1CCC[C@H](C(=O)O)C1)c1cccs1.Cl
IC50 [1]: 60 nM
ED50 (Mus musculus [2]): 2.5 mg/kg

Cc1ccc(/C(=C/CCN2CCC[C@H](C(=O)O)C2)c2sccc2C)c(C)c1
IC50 [1]: 264 nM

O=C(O)C1CCCN(CCOC(c2ccccc2)c2ccccc2)C1 (configuration not stated)
IC50 [1]: 1370 nM

Cc1ccccc1/C(=C/CCN1CCC=C(C(=O)O)C1)c1sccc1C.Cl
IC50 [1]: 130 nM
ED50 (Mus musculus [2]): 1.9 mg/kg

Cc1ccsc1C(=CCCN1CCC=C(C(=O)O)C1)c1sccc1C.Cl
IC50 [1]: 138 nM
ED50 (Mus musculus [2]): 1.8 mg/kg

COc1ccc(C(OCCN2CCCC(C(=O)O)C2)c2ccc(OC)cc2)cc1 (configuration not stated)
IC50 [1]: > 3000 nM

Cl.O=C(O)C1CCCN(CCC=C(c2ccccc2)c2ccccc2)C1 (configuration not stated)
IC50 [1]: 330 nM
ED50 (Mus musculus [2]): 3.1 mg/kg

Cc1ccsc1/C(=C\CCN1CCCC(C(=O)O)C1)c1ccccc1 (configuration not stated)
IC50 [1]: 290 nM

Cc1ccsc1/C(=C\CCN1CCC=C(C(=O)O)C1)c1cccs1.Cl
IC50 [1]: 112 nM
ED50 (Mus musculus [2]): 2.1 mg/kg

O=C(O)[C@H]1CCCN(CCC=C2c3ccccc3-c3ccccc32)C1
IC50 [1]: 1920 nM

Cc1cc(Cl)ccc1/C(=C/CCN1CCC=C(C(=O)O)C1)c1sccc1C
IC50 [1]: 300 nM

Cc1ccccc1C(OCCN1CCCC(C(=O)O)C1)c1ccccc1C (configuration not stated)
IC50 [1]: 388 nM

O=C(O)C1=CCCN(CC/C=C(/c2ccccc2)c2cccs2)C1
IC50 [1]: 265 nM

Cc1ccsc1/C(=C\CCN1CCC=C(C(=O)O)C1)c1ccc(Cl)cc1Cl
IC50 [1]: 320 nM

Cc1ccsc1/C(=C\CCN1CCC=C(C(=O)O)C1)c1cc(Cl)cc(Cl)c1
IC50 [1]: 1860 nM

Cc1ccsc1/C(=C\CCN1CCC=C(C(=O)O)C1)c1ccc(Cl)cc1
IC50 [1]: 848 nM

O=C(O)C1CCCN(CCC=C(c2cccs2)c2cccs2)C1 (configuration not stated)
IC50 [1]: 256 nM

Cl.O=C(O)C1=CCCN(CCC=C(c2ccccc2)c2ccccc2)C1
IC50 [1]: 341 nM
ED50 (Mus musculus [2]): 3.6 mg/kg

Cc1ccsc1C(=CCCN1CCC[C@H](C(=O)O)C1)c1sccc1C
IC50 [1]: 218 nM

CN1C(=O)CN=C(c2ccccc2)c2cc(Cl)ccc21 [DIAZEPAM]
ED50 (Mus musculus [3]): 2.5 mg/kg

Cc1ccsc1C(=CCCN1CCC[C@@H](C(=O)O)C1)c1sccc1C.Cl [TIAGABINE HYDROCHLORIDE]
logD [4]: 1.59
IC50 [1]: 67 nM
ED50 (Mus musculus [2]): 1.2 mg/kg
